Source: PubChem BioAssay
aSyn UTR inh = 5' untranslated region of α-synuclein, MLPCN primary screen | alpha-synuclein 5'UTR reporter, inhibitor activity | inhibition, % (tested at 7.5 µM) | actives 0.82% (n = 300,000); in the data active = inhibition above about 60%;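 also: H4 neuroglioblastoma cells stably carrying SNCA 5'UTR luciferase fusion; 0% = DMSO wells and 100% = positive control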
SKKanGAS inh = SKKanGAS growth inhibition. S. pyogenes SKKanGAS, kanamycin growth, BacTiter-Glo, 6 h. inhibition, % at 7.5 µM. actives 1.3% (n = 300,000). AID 1662;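 active = mean replicate score, as percent of positive control median, at least 50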;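 also: strain carries kanamycin resistance gene driven by streptokinase promoter and grows in 40 µg/ml kanamycin; loss of luminescence reflects streptokinase promoter inhibition or plain growth inhibition; 0% = median of DMSO wells and 100% = positive control at its reference dose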
T cruzi inh = blocks replication of Trypanosoma cruzi | T. cruzi beta-gal in NIH3T3, luminescence, 90 h | AID 1885 | actives 1.4% (n = 300,000) | inhibition, % (concentration not given with the values);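 active = mean inhibition across valid replicates above about 55%, limit read from the data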;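 also: signal also drops with host cell toxicity which is not excluded here; 0% = plate median of DMSO wells and 100% = zero luminescence signal; higher percent means less beta-gal luminescence so fewer parasites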
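System: Mouse NIH/3T3 fibroblasts infected with β-gal-expressing T. cruzi Tulahuen C4 | Quantity: NIH/3T3 cells, 5,000 per well | Reagent: 5000 reporter trypomastigotes per well | Dosing: Compound pinned at 50 nL/well, DMSO | Schedule: 3 h host attachment, then at least 90 h co-culture | Detection: GalScreen luminescence, 60 min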
Mdm2-MdmX inh = disrupts the human Mdm2-MdmX interaction; SaOS-2 split-luciferase Mdm2/MdmX complementation, luminescence; inhibition, % at 8 µM; actives 3% (n = 330,000); O15151+Q00987;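 active = inhibition of at least 50% at 8 µM in the primary screen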
Target sequence (O15151 whole entry, looked up): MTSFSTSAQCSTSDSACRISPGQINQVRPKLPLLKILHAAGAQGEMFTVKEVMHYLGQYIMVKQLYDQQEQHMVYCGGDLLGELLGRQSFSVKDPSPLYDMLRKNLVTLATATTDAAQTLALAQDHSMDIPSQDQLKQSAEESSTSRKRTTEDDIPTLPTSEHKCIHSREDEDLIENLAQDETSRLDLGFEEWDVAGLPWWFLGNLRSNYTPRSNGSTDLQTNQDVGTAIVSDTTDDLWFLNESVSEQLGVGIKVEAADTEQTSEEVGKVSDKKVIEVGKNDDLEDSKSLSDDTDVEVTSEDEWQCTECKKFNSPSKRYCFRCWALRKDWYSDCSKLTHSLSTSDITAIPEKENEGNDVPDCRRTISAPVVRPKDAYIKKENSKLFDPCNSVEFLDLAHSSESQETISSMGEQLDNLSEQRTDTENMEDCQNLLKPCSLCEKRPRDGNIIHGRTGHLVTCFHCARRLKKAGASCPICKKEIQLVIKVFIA
Target sequence (Q00987 whole entry, looked up): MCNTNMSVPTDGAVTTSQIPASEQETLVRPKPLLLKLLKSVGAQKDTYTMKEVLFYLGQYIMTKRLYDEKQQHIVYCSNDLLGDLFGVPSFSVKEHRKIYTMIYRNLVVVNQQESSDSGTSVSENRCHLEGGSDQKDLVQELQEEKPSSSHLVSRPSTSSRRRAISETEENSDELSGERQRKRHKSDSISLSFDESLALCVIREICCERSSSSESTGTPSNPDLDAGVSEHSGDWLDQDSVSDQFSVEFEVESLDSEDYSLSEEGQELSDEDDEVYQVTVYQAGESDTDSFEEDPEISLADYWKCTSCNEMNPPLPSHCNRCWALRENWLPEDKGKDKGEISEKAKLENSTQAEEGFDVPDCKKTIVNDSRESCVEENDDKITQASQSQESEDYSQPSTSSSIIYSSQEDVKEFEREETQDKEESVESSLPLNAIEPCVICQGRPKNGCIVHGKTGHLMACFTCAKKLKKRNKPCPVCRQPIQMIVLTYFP
CSC inhib = cancer stem cell inhibition; cancer stem cell-like cells viability, luminescence; inhibition, % at 7.5 µM; actives 1.1% (n = 300,000); AID 2717; in the data active = inhibition above about 75%; tested in HMLE shEcad cells
Mdm2 MdmX conf = confirmation of human Mdm2/MdmX interaction inhibitors. shares compounds with Mdm2-MdmX inh. Mdm2-MdmX binding, luminescent assay. inhibition, % at 8 µM. actives 55% (n = 10,000). AID 489028; in the data active = inhibition above about 40%
Full FLuc ctr = full-length luciferase inhibition in Mdm2/MdmX counter-screen | actives 77% (n = 6,200) | shares compounds with Mdm2-MdmX inh | inhibition, % at 8 µM | SaOS-2 full-length luciferase counterscreen, luminescence;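 active = mean inhibition at 8 µM reaching about 37%, which flags the compound as non-specific, limit read from the data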;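 also: p53-null SaOS-2 cells with luciferase driven by a doxycycline-inducible promoter; compound on cells about two nights before reading with doxycycline added after day one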
An asterisk follows results filed as active; ? = inconclusive; · = no result shown. Hits are enriched below; roughly 5.4% of the tested compounds scored in any of these assays.

SMILES | aSyn UTR inh | SKKanGAS inh | T cruzi inh | Mdm2-MdmX inh | CSC inhib | Mdm2 MdmX conf | Full FLuc ctr
COc1ccc(NC(=O)CN(C)C(=O)/C=C/c2ccc(S(=O)(=O)N3CCCCCC3)cc2)cc1 | ? | 5.7 | 5.4 | 26.6 | 14.3 | · | ·
CCOC(=O)c1oc2ccc(CNCCO)c(Cl)c2c1C | -62.8 | -3.7 | 10.3 | -5.2 | 8.9 | · | ·
O=C(NC1CC1)c1ccc2c(c1)S(=O)(=O)c1cc(Cl)ccc1C2=O | · | · | · | 94.8* | -8.9 | 93.5* | 38.2*
Cc1ccnc2nc(C(=O)OCC(=O)Nc3ccc([N+](=O)[O-])cc3Br)nn12 | · | · | · | 2.3 | · | · | ·
Cc1sc2nc(C3CC3)nc(SCC(=O)N3c4ccccc4CC3C)c2c1C (configuration not stated) | 9.5 | 31.3 | 30.1 | 85.5* | 57.5 | 89.6* | 52.9*
O=C(Nc1cc(S(=O)(=O)Nc2ccc(Cl)cc2)ccc1N1CCCCC1)c1ccc(F)cc1Cl | 24.0 | 34.0 | 35.3 | 67.2* | 77.5* | 21.2 | ·
O=C(CNC(=O)c1cc(Cl)cc([N+](=O)[O-])c1)NC1CC1 | · | · | · | -9.4 | 13.2 | · | ·
CCN(Cc1ccncc1)C(=O)c1ccc(C)c(S(=O)(=O)N2CCCCC2)c1 | · | · | · | 2.1 | 10.5 | · | ·
COc1ccc(CN2CCN(C(c3ccc(F)cc3)c3ccc(F)cc3)CC2)c(OC)c1OC | -3.2 | -3.8 | 41.0 | 80.9* | 59.6 | 44.8* | 68.8*
Cn1c(=O)n(C)c2cc(NC(=O)c3ccc(F)cc3)ccc21 | -53.7 | -7.1 | -7.2 | 31.7 | -13.2 | · | ·
COC(=O)[C@@]12CCCCN1[C@H](c1ccc(-c3cccc(Cl)c3)cc1)[C@@H]1C(=O)N(C)C(=O)[C@@H]12 | · | · | · | 77.8* | · | 31.4 | ·
Cc1ccccc1Nc1nnc(SCc2nc3ccccc3c(=O)[nH]2)s1 | 31.3 | -0.9 | -6.1 | 27.2 | -9.2 | · | ·
O=C1NC(=S)N/C1=C/c1ccc2c(c1)OCO2 | 4.6 | -4.2 | 8.9 | 80.1* | 17.5 | 50.5* | 91.1*
COc1ccc(/C=C/C(=O)c2cc(F)ccc2OC(=O)c2ccccc2C)cc1OC | 82.1* | -15.4 | -23.5 | 60.6* | 48.6 | 66.4* | 117.0*
COc1ccc(-c2cccc(NC(=O)c3cccs3)c2)nn1 | 2.0 | 22.4 | -6.2 | 18.5 | -3.5 | · | ·
CN(C)/C=C/C(=O)c1ccc2noc(-c3cccc(F)c3)c2c1 | -27.3 | -2.5 | -0.3 | 53.1* | 0.7 | 26.3 | ·
Cc1ccccc1CS(=O)(=O)c1ccc(C(=O)N2CCC(C)CC2)cc1[N+](=O)[O-] | 9.0 | -2.1 | -15.4 | 47.4 | 17.0 | · | ·
COc1ccc(NC(=O)c2nnn(CC(=O)Nc3ccc4c(c3)OCO4)c2N)c(OC)c1 | -38.6 | 6.8 | 3.3 | 52.3* | 1.2 | -16.4 | ·
COc1ccccc1NS(=O)(=O)c1cccc(NC(=O)Nc2cccc(Cl)c2)c1 | 13.9 | 15.6 | 62.2* | 54.6* | -14.7 | 48.7* | 45.7*
COc1ccc(CCNC(=O)CCC(=O)n2ncc3ccc(Cl)cc32)cc1OC | -5.2 | -6.4 | -11.6 | 19.8 | 9.2 | · | ·
CCCN(C(=O)CSCC(=O)Nc1cccc(C)c1)c1c(N)n(Cc2ccccc2)c(=O)[nH]c1=O | 2.2 | -0.9 | 4.9 | 31.6 | · | · | ·
COC(=O)c1ccccc1NC(=O)C12CC3CC(C1)CC(n1cnc(Cl)n1)(C3)C2 | -7.0 | 3.6 | 17.0 | 0.5 | 3.2 | · | ·
CCOC(=O)c1ccc(CNC(=O)c2n[nH]c(=O)c3ccccc23)o1 | -1.5 | -0.6 | -3.7 | 19.0 | -1.4 | · | ·
COc1ccccc1-[n+]1c(C)cc(/C=C2\Sc3ccccc3N2C)cc1C | 52.9 | 45.1 | 56.3* | 81.8* | 67.7 | 89.2* | 58.6*
CCCn1c(=O)c2[nH]c(-c3ccc(OCC(=O)Nc4ccc(C#N)cc4)cc3)nc2n(CCC)c1=O | · | · | · | 53.1* | 4.1 | 22.0 | ·
